≈ marks a conversion by molar mass, not a printed value.
Tests used:
Rattus norvegicus [1] = experiment: Antipsychotic activity in Sprague-Dawley rat assessed as reversal of amphetamine-induced hyperlocomotion at 100 mg/kg, po administered for 30 mins prior to amphetamine challenge for 60 mins; type: functional
Method in brief: (§1)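 Male Sprague–Dawley rats (250–375 g), food-deprived the evening before, were habituated 30 min in locomotor chambers. They were then dosed po with vehicle (20% HP-β-CD in water, pH 6–7, max 10 mL/kg) or test article, followed 30 min later by amphetamine 1 mg/kg sc, n = 6–8 per group. Photobeam breaks were counted per 5 min over 120 min. Percent reversal used t = 60–120 totals versus the vehicle + amphetamine group, reported as mean ± SE.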

[2] = Solubility of the compound in fasted simulated intestinal fluid at pH 7.2 after 24 hrs; type: ADME; conditions: simulated gi fluid, pH 7.2, 24 h
Method in brief: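 Solubility in fasted simulated intestinal fluid (FaSSIF), pH 7.2.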

Cytochrome P450 2C9 = Cytochrome P450 2C9 (Homo sapiens, UniProt P11712); experiment: Inhibition of CYP2C9 in human liver microsomes; type: ADME
Sequence of Cytochrome P450 2C9 (P11712 whole entry): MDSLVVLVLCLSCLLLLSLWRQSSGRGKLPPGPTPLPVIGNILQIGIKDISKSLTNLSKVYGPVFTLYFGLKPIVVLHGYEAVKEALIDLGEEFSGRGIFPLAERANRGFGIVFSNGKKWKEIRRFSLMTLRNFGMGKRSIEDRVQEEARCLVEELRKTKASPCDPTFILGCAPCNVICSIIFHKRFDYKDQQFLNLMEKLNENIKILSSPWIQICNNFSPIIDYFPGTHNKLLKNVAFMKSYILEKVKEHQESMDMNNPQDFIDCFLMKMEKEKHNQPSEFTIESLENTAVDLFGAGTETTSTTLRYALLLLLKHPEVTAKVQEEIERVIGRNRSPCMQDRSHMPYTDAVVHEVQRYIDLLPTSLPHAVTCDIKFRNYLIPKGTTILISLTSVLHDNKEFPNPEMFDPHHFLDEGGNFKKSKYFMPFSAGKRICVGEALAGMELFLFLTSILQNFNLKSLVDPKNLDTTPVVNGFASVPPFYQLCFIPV
Method in brief: (§2)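 CYP1A2, 2C9, 2D6 and 3A4 inhibition measured together in a cocktail assay with human liver microsomes and known probe substrates; IC50 determined.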

Cytochrome P450 1A2 = target: T1, Cytochrome P450 1A2 (Homo sapiens, UniProt P05177); experiment: Inhibition of CYP1A2 in human liver microsomes; type: ADME; method in brief: as §2
T1 sequence (P05177 whole entry): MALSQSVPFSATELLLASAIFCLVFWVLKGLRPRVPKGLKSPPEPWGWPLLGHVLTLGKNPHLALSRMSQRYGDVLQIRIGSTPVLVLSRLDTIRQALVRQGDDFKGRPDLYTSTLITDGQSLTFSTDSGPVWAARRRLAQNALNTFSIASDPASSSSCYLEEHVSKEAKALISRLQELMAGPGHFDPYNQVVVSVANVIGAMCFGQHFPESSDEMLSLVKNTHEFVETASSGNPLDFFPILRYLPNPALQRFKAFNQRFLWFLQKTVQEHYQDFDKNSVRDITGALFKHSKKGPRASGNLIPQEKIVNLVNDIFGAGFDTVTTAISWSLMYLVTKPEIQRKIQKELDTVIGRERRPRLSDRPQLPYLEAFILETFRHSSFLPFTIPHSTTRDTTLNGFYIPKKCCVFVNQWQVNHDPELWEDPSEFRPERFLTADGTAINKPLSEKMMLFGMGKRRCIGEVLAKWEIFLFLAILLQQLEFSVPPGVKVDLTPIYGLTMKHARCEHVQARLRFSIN

Rattus norvegicus [3] = experiment: Reversal of amphetamine-induced hyperlocomotion in Sprague-Dawley rat at 56.6 mg/kg, po administered for 30 mins prior to amphetamine challenge for 60 mins; type: functional; method in brief: as §1

Compound: O=C1NCCc2nc(OCc3cccc(F)c3)ccc21
- inhibition in vivo at 100 mg/kg (Rattus norvegicus [1]): 55%
- solubility [2]: 31 µg/mL (≈ 114 µM)
- IC50 (Cytochrome P450 2C9): > 30 µM
- IC50 (Cytochrome P450 1A2): 25.7 µM
- inhibition in vivo at 56.6 mg/kg (Rattus norvegicus [3]): > 30%
